From ChEMBL document CHEMBL3526139, “Clinical pharmacokinetics, metabolism, and drug-drug interaction of carfilzomib” (Drug Metab Dispos, 2013) come the findings set out here.

A short description of series [1]: clinical. As to conditions: human, in vivo, po; call rule not given here.
Series [2] can be described thus: clinical. As to conditions: human, plasma, po.
Series [3] is described as follows: clinical. As to conditions: human, plasma, po. This is another data set of the same source.
The nature of series [4]: clinical. As to conditions: human, plasma, po. This is another data set of the same source.
Series [5] in a line: clinical. As to conditions: human, in vivo, po. The source holds these as a separate data set.
Series [6] in a line: Tmax in solid tumor patient at 2 mg, po administered as single dose followed by co-treatment with 27 mg/m2, iv carfilzomib over 2 to 10 mins on days 1, 2, 8, 9, 15 and 16 of single 28-day cycle measured on day 16. Type of series: ADME, organism-based. As to conditions: human, in vivo. The method in brief:
(§1)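 Oral midazolam 2 mg single dose on Day -7, then 2 mg given immediately after IV carfilzomib (27 mg/m2, 2–10 min infusion) on Days 1 and 16. Plasma sampled pre-dose and 5, 10, 30 min, 1–24 h post-midazolam. Midazolam measured by liquid-liquid extraction (methyl tert-butyl ether) and LC-MS/MS, range 0.100–100 ng/mL, d4-midazolam internal standard. Tmax derived noncompartmentally.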

Series [7] in a line: Half life in solid tumor patient at 2 mg, po administered as single dose followed by co-treatment with 27 mg/m2, iv carfilzomib over 2 to 10 mins on days 1, 2, 8, 9, 15 and 16 of single 28-day cycle measured on day 1. As to conditions: human, in vivo.
Series [8] is described as follows: clinical. As to conditions: human, plasma, po. This is another data set of the same source.
The nature of series [9]: clinical. As to conditions: human, plasma, po. This is another data set of the same source.
The nature of series [10]: clinical. As to conditions: human, plasma, po, 2 mg.
A short description of series [11]: AUC(infinity) in solid tumor patient at 2 mg, po administered as single dose measured on day 7. As to conditions: human, plasma.
A short description of series [12]: clinical. As to conditions: human, in vivo, po. This is another data set of the same source.
Series [13] can be described thus: clinical. As to conditions: human, plasma, po. The source holds these as a separate data set.
The nature of series [14]: AUC(last) in solid tumor patient at 2 mg, po administered as single dose measured on day 7. As to conditions: human, plasma.
Series [15] is described as follows: Tmax in solid tumor patient at 2 mg, po administered as single dose followed by co-treatment with 27 mg/m2, iv carfilzomib over 2 to 10 mins on days 1, 2, 8, 9, 15 and 16 of single 28-day cycle measured on day 1. Type of series: ADME, organism-based. As to conditions: human, in vivo. In short, it runs like this:
as §1

The subject of the next series is Homo sapiens. Description: Ratio of compound AUC (infinity) to carfilzomib AUC (infinity) in human multiple myeloma patient with normal renal function treated with carfilzomib at 15 mg/m'2, iv on days 1, 2, 8, 9, 15 and 16 of 28-day cycle over 2 to 10 mins by LC-MS/MS analysis. Type of series: ADME, organism-based. As to conditions: in vivo.
The next series has as its system Plasma. Description: Drug level in plasma of human patient with relapsed and refractory hematological malignancies treated intravenously with carfilzomib on days 1, 2, 8, 9, 15 and 16 of 28-day cycle over 2 to 10 mins by LC-MS/MS analysis. As to conditions: iv. Type of series: ADME.
Series [16] can be described thus: Drug excretion in urine of human patient with relapsed and refractory hematological malignancies treated intravenously with carfilzomib on days 1, 2, 8, 9, 15 and 16 of 28-day cycle over 2 to 10 mins by LC-MS/MS analysis. Type of series: ADME. As to conditions: in vivo, iv.
The target in another series is Cytochrome P450 3A (Homo sapiens, UniProt P08684+P20815+Q9HB55+P24462). In words: Inhibition of CYP3A in human liver microsomes treated with […] up to 30 uM by LC-MS/MS analysis. Type of series: ADME. The method in brief:
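Metabolites were tested for CYP3A inhibition in HLM at 0.04–30 µM, with or without a 30-min preincubation. Midazolam or testosterone substrate was used with a 5-min reaction and LC-MS/MS read-out.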

Series [17] concerns the target T1, CYP3A (Homo sapiens, UniProt P08684+P20815+P24462+Q9HB55). In words: Time-dependent inhibition of CYP3A in human liver microsomes preincubated for 30 mins with carfilzomib by LC-MS/MS analysis. As to conditions: liver microsomes. Type of series: ADME. In short, it runs like this:
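Pooled HLM (16 donors) given carfilzomib 0.01–10 µM in duplicate at 37°C with a 30-min preincubation before probe substrate was added. Substrate was set near Km (testosterone Km 100 µM; midazolam Km 3.8 µM). Protein was 0.1 mg/mL, or 0.05 mg/mL with midazolam. Metabolite formation was read by LC-MS/MS after 5 min and expressed relative to 0.5% acetonitrile controls to give IC50.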
A general note: Liver microsomes are vesicles of endoplasmic reticulum, rich in cytochrome P450 enzymes.

The target of series [18] is T1, CYP3A. In words: Inhibition of CYP3A in human liver microsomes treated with carfilzomib by LC-MS/MS analysis. Type of series: ADME.

`Cc1ncc2n1-c1ccc(Cl)cc1C(c1ccccc1F)=NC2` [MIDAZOLAM]: the results for the half-life (in “clinical [1]”; in [7]) were 5.5 h and 6.3 h, respectively. Further, the AUC(0-t) (usually the area under the concentration-time curve up to a stated or last time point) in “clinical [2]” amounted to 40.3 ng·h/mL; in the series “clinical [3]”, 47.3 ng·h/mL; in “clinical [8]”, 48.4 ng·h/mL; in the series “clinical [13]”, 48.4 ng·h/mL; in [14], 49.8 ng·h/mL. For the same molecule, the AUC(0-inf) (in general, the area under the concentration-time curve extrapolated to infinity) in “clinical [4]” was determined as 59.9 ng·h/mL; in the series “clinical [9]”, 51.5 ng·h/mL; in series [11], 54.3 ng·h/mL. Also, the Cmax (commonly the maximum level reached in the sampled fluid or tissue) was 16 ng/mL in “clinical [5]” and 15.7 ng/mL in the series “clinical [12]”. For the same molecule, the values for the time of peak concentration (Tmax) in [6] and in series [15] were 0.8 h and 0.7 h, respectively. Moreover, the AUC(0-t) at 12 h in the series “clinical [10]” is 42.5 ng·h/mL.
For `O=C(CN1CCOCC1)NC(CCc1ccccc1)C(=O)O` (stereo not drawn), in the series with Homo sapiens, the Ratio worked out at 1.2. Also, the Drug metabolism entry with Plasma is on record as “metabolite_detected”. The Drug excretion result in [16] is given as “metabolite_detected”. Moreover, the “inhibition (INH)” value against Cytochrome P450 3A was “Not Active”.
For `CC(C)CC(NC(=O)C(CCc1ccccc1)NC(=O)CN1CCOCC1)C(=O)NC(Cc1ccccc1)C(=O)NC(CC(C)C)C(=O)C(C)(O)CO` (stereo not drawn), at CYP3A [17], it took 1.8 µM to reach half-maximal inhibition (IC50 at 30 min). In addition, the Ratio in the series with Homo sapiens is given as 0.28. For the same molecule, the Drug metabolism entry in the series on Plasma is reported as “metabolite_detected”. Moreover, the Drug excretion result in series [16] is listed as “metabolite_detected”. Moreover, the half-maximal inhibitory concentration (IC50) (as a rule, the concentration needed to halve the response being measured) on CYP3A [18] is above 30 µM.
As for `CC(C)CC(NC(=O)C(CCc1ccccc1)NC(=O)CN1CCOCC1)C(=O)O` (stereo not drawn), the Ratio in the series with Homo sapiens is 0.11. Besides, in the series with Plasma, the Drug metabolism result is reported as “metabolite_detected”. Further, the Drug excretion entry in [16] was “metabolite_detected”. The “inhibition (INH)” value at Cytochrome P450 3A is on record as “Not Active”.
